Assay results published in ChEMBL document CHEMBL4811250, “Discovery and Optimization of 2H-1λ2-Pyridin-2-one Inhibitors of Mutant Isocitrate Dehydrogenase 1 for the Treatment of Cancer” (J Med Chem, 2021).

System: not listed separately
Assay: Kinetic solubility of the compound in pH 7.4 phosphate buffer measured after 6 hrs by UV spectroscopy
Assay type: physicochemical
Details: read-out: Kinetic_solubility

solubility kinetic at 6 h [µg/mL]	Compound
< 1	CCc1cccc(CC)c1-n1c(C=C(C)C)c(C(=O)N2CCNCC2C)cc(-c2nc(-c3ccc(Cl)cc3)cs2)c1=O (stereo unspecified)
< 1	CCc1ccc(OC)cc1-n1c(C=C(C)C)c(C(=O)N2CCNCC2)cc(-c2nc(-c3ccc(Cl)cc3)cs2)c1=O

Compound	solubility kinetic at 6 h [µg/mL]
CCc1cccc(CC)c1-n1c(C=C(C)C)c(C(=O)N2C3CCC2CNC3)cc(-c2nc(-c3ccc(Cl)cc3)cs2)c1=O	< 1

System: not listed separately
Assay: Permeability of compound at pH 7.4 by PAMPA assay
Assay type: ADME
Details: read-out: permeability
Summary of the method: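 Stirring double-sink PAMPA using a lipid/dodecane membrane tuned for GI passive permeability, pH 7.4 on donor and acceptor sides. Compound at 0.05 mM (0.5% DMSO), 30 min permeation at room temperature with donor stirring. Donor and acceptor concentrations read by UV plate reader.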

Papp [×10⁻⁶ cm/s]	Compound
40	CCc1cccc(CC)c1-n1c(C=C(C)C)c(C(=O)N2CCNCC2C)cc(-c2nc(-c3ccc(Cl)cc3)cs2)c1=O (stereo unspecified)
549	CCc1ccc(OC)cc1-n1c(C=C(C)C)c(C(=O)N2CCNCC2)cc(-c2nc(-c3ccc(Cl)cc3)cs2)c1=O

Compound	Papp [×10⁻⁶ cm/s]
CCc1cccc(CC)c1-n1c(C=C(C)C)c(C(=O)N2C3CCC2CNC3)cc(-c2nc(-c3ccc(Cl)cc3)cs2)c1=O	99

System: not listed separately
Assay: Metabolic stability in rat liver microsomes assessed as half life incubated for 15 mins by high resolution LC/MS analysis
Assay type: ADME, Microsome
Details: 0.25 h
Summary of the method: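 Rat liver microsomes (0.5 mg/mL protein) with 1.0 μM compound and NADPH regenerating system in 100 mM phosphate pH 7.4, 15 min at 37 °C. Quenched with acetonitrile containing albendazole internal standard. Percent remaining measured by high-resolution LC/MS.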

t1/2 [min]	Compound
17	CCc1cccc(CC)c1-n1c(C=C(C)C)c(C(=O)N2CCNCC2C)cc(-c2nc(-c3ccc(Cl)cc3)cs2)c1=O (stereo unspecified)
> 30	CCc1ccc(OC)cc1-n1c(C=C(C)C)c(C(=O)N2CCNCC2)cc(-c2nc(-c3ccc(Cl)cc3)cs2)c1=O

Compound	t1/2 [min]
CCc1cccc(CC)c1-n1c(C=C(C)C)c(C(=O)N2C3CCC2CNC3)cc(-c2nc(-c3ccc(Cl)cc3)cs2)c1=O	9

System: Isocitrate dehydrogenase [NADP] cytoplasmic (Homo sapiens), O75874 [R132H]
Sequence (O75874 whole entry R132H): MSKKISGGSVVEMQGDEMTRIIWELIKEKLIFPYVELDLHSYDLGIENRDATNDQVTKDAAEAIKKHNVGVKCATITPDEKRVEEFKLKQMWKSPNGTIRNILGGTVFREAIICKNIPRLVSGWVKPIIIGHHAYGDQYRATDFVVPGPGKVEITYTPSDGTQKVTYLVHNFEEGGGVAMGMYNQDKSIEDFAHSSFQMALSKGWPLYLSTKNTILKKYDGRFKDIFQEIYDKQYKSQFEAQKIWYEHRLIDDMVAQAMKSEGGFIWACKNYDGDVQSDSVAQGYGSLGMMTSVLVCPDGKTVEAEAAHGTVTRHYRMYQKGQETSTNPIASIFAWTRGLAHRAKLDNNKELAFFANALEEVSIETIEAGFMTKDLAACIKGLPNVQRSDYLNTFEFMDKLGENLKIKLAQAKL
Assay: Inhibition of IDH1 R132H mutant (unknown origin) expressed in human U87 cells assessed as R-2-hydroxyglutarate production at 500 nM after 48 hrs by LC-MS analysis
Assay type: cell-based
Parameters: scale not given: the % may be the effect or the level left
Details: not given
Summary of the method: (§1)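 U87-R132H cells (8000/well, DMEM high glucose, 10% FBS) were seeded, cultured overnight at 37 °C and 5% CO2, then given compound or DMSO. After 48 h, 2-HG secreted into the medium was measured by RapidFire LC-MS. Cell viability was checked by CellTiter-Glo.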

Activity [%]	Compound
11	CCc1cccc(CC)c1-n1c(C=C(C)C)c(C(=O)N2CCNCC2C)cc(-c2nc(-c3ccc(Cl)cc3)cs2)c1=O (stereo unspecified)
19	CCc1ccc(OC)cc1-n1c(C=C(C)C)c(C(=O)N2CCNCC2)cc(-c2nc(-c3ccc(Cl)cc3)cs2)c1=O

Compound	Activity [%]
CCc1cccc(CC)c1-n1c(C=C(C)C)c(C(=O)N2C3CCC2CNC3)cc(-c2nc(-c3ccc(Cl)cc3)cs2)c1=O	18

Molecular target: Isocitrate dehydrogenase [NADP] cytoplasmic (Homo sapiens, UniProt O75874, R132C)
Sequence (O75874 2-414 R132C limits assumed): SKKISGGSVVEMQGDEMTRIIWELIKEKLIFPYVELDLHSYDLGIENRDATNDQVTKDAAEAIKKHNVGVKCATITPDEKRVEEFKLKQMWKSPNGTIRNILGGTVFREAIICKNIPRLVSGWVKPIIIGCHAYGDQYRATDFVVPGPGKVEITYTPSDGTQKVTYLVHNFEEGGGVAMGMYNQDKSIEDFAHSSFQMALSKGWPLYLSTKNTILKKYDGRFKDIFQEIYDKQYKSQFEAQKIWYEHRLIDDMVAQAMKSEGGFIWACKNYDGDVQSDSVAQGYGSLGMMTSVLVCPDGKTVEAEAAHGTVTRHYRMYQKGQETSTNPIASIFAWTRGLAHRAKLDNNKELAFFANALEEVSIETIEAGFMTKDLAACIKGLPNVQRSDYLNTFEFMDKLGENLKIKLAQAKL
Assay: Inhibition of IDH1 R132C mutant (unknown origin) assessed as reduction in NADPH consumption using alpha-KG as substrate incubated for 5 mins by diaphorase/resazurin-coupled system
Details: not given

IC50 [nM]	Compound
53	CCc1cccc(CC)c1-n1c(C=C(C)C)c(C(=O)N2CCNCC2C)cc(-c2nc(-c3ccc(Cl)cc3)cs2)c1=O (stereo unspecified)
75	CCc1ccc(OC)cc1-n1c(C=C(C)C)c(C(=O)N2CCNCC2)cc(-c2nc(-c3ccc(Cl)cc3)cs2)c1=O

Compound	IC50 [nM]
CCc1cccc(CC)c1-n1c(C=C(C)C)c(C(=O)N2C3CCC2CNC3)cc(-c2nc(-c3ccc(Cl)cc3)cs2)c1=O	47

System: Isocitrate dehydrogenase [NADP] cytoplasmic (Homo sapiens), O75874 [R132H]
Assay: Inhibition of IDH1 R132H mutant (unknown origin) expressed in human U87 cells assessed as R-2-hydroxyglutarate production at 100 nM after 48 hrs by LC-MS analysis
Assay type: cell-based
Parameters: scale not given: the % may be the effect or the level left
Details: not given
Summary of the method: as §1

Activity [%]	Compound
14	CCc1cccc(CC)c1-n1c(C=C(C)C)c(C(=O)N2CCNCC2C)cc(-c2nc(-c3ccc(Cl)cc3)cs2)c1=O (stereo unspecified)
40	CCc1ccc(OC)cc1-n1c(C=C(C)C)c(C(=O)N2CCNCC2)cc(-c2nc(-c3ccc(Cl)cc3)cs2)c1=O

Compound	Activity [%]
CCc1cccc(CC)c1-n1c(C=C(C)C)c(C(=O)N2C3CCC2CNC3)cc(-c2nc(-c3ccc(Cl)cc3)cs2)c1=O	32

Molecular target: Isocitrate dehydrogenase [NADP] cytoplasmic (Homo sapiens, UniProt O75874, R132H)
Sequence (O75874 2-414 R132H limits assumed): as the sequence (O75874 2-414 R132C limits assumed) above, with C131H counted along it
Assay: Inhibition of IDH1 R132H mutant (unknown origin) assessed as reduction in NADPH consumption using alpha-KG as substrate incubated for 5 mins by diaphorase/resazurin-coupled system
Details: not given

IC50 [nM]	Compound
39	CCc1cccc(CC)c1-n1c(C=C(C)C)c(C(=O)N2CCNCC2C)cc(-c2nc(-c3ccc(Cl)cc3)cs2)c1=O (stereo unspecified)
114	CCc1ccc(OC)cc1-n1c(C=C(C)C)c(C(=O)N2CCNCC2)cc(-c2nc(-c3ccc(Cl)cc3)cs2)c1=O

Compound	IC50 [nM]
CCc1cccc(CC)c1-n1c(C=C(C)C)c(C(=O)N2C3CCC2CNC3)cc(-c2nc(-c3ccc(Cl)cc3)cs2)c1=O	62
